Data published in ChEMBL document CHEMBL4138313 (J Med Chem, 2018).

Tests used:
Type in all cases: cell-based
[1] = biological target: Poly [ADP-ribose] polymerase 1 (Homo sapiens, UniProt P09874); test: Binding affinity to PARP1 in human OVCAR8 cells assessed as reduction in [125I]-KX1 binding by gamma counting analysis
MEF [2] = test: Cytotoxicity against mouse PARP2 deficient MEF cells expressing PARP1 assessed as reduction in cell viability after 4 to 7 days by cell-titer glo assay
MEF [3] = test: Cytotoxicity against mouse PARP1 deficient MEF cells assessed as reduction in cell viability at 0.016 to 100 uM after 4 to 7 days by cell-titer glo assay
How it was run: (§1)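 Cells kept at 37 °C, 5% CO2, 15% O2 in RPMI 1640 with 10% FBS and 1% penicillin/streptomycin. Seeded at 1,000 cells/well and dosed 24 h later at 100–0.016 µM. Exposure lasted 4–7 days, then viability was read by CellTiter Glo luminescence. Signal was normalized to percent survival against the mean of vehicle controls. Three repeat experiments.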

MEF [4] = test: Cytotoxicity against mouse wild type MEF cells assessed as reduction in cell viability after 4 to 7 days by cell-titer glo assay
MEF [5] = test: Cytotoxicity against mouse wild type MEF cells assessed as reduction in cell viability at 0.016 to 100 uM after 4 to 7 days by cell-titer glo assay; how it was run: as §1
MEF [6] = test: Cytotoxicity against mouse PARP2 deficient MEF cells expressing PARP1 assessed as reduction in cell viability at 0.016 to 100 uM after 4 to 7 days by cell-titer glo assay; how it was run: as §1
OVCAR-8 = test: Cytotoxicity against human OVCAR8 cells assessed as cell survival at 10 uM after 4 to 7 days by cell-titer glo assay; details: ovcar-8, 10 µM
MEF [7] = test: Cytotoxicity against mouse PARP1 deficient MEF cells assessed as reduction in cell viability after 4 to 7 days by cell-titer glo assay

Chain of Poly [ADP-ribose] polymerase 1 (P09874 whole entry): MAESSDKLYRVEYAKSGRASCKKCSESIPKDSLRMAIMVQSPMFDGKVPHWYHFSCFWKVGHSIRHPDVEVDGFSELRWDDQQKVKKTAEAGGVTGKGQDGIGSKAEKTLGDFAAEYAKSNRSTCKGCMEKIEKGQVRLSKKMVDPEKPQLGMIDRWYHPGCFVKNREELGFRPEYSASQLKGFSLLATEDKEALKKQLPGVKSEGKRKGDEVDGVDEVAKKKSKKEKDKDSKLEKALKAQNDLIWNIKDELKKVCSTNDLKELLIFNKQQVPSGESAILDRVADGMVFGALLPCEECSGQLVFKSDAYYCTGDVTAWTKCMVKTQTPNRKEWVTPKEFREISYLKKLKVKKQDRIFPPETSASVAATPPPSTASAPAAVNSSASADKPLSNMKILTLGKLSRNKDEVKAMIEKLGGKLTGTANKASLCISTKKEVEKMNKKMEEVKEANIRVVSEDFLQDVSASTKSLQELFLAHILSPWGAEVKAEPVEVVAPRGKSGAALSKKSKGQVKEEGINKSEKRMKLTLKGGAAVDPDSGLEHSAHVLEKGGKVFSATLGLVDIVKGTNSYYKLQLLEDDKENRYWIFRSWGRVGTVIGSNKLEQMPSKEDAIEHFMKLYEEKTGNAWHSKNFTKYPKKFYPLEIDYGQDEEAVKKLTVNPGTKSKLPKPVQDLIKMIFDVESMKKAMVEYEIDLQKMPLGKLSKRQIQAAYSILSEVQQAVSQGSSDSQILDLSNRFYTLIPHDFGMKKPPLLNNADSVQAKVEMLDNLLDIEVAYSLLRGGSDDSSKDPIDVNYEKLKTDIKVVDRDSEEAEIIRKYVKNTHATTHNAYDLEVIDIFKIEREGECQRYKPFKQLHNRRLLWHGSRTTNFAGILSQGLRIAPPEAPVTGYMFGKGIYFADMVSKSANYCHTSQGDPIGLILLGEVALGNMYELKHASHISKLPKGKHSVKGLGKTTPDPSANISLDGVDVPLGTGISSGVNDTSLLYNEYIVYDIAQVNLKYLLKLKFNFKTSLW

COC1CCN(C(=O)c2cc(Cc3n[nH]c(=O)c4ccccc34)ccc2F)CC1 [AZD2461]
IC50 [1]: 1.7 nM

O=C(c1cc(Cc2n[nH]c(=O)c3ccccc23)ccc1F)N1CC2(CCN(C(=O)C3CC3)CC2)C1
IC50 [1]: 100 nM
EC50 (MEF [2]): 57.2 µM
Activity (MEF [3]): < 50%
EC50 (MEF [4]): 49.3 µM

O=C(c1cc(Cc2n[nH]c(=O)c3ccccc23)ccc1F)N1CCC2(CCN(C(=O)C3CC3)CC2)C1
IC50 [1]: 225 nM
EC50 (MEF [2]): 61 µM
Activity (MEF [3]): < 50%
EC50 (MEF [4]): 41.6 µM

O=C(c1cc(Cc2n[nH]c(=O)c3ccccc23)ccc1F)N1CCC12CCNCC2
Activity (MEF [5]): < 50%
EC50 (MEF [2]): 106 µM
Activity (MEF [3]): < 50%

O=C(c1cc(Cc2n[nH]c(=O)c3ccccc23)ccc1F)N1CCC2(CCC2)C1
IC50 [1]: 32.4 nM
EC50 (MEF [2]): 54.7 µM
Activity (MEF [3]): < 50%
EC50 (MEF [4]): 45.2 µM

O=C(C1CC1)N1CCC2(CC1)CCN2C(=O)c1cc(Cc2n[nH]c(=O)c3ccccc23)ccc1F
IC50 [1]: 431 nM
EC50 (MEF [2]): 44.4 µM
Activity (MEF [3]): < 50%
EC50 (MEF [4]): 47.5 µM

CC(C)(C)OC(=O)N1CC2(CCN2C(=O)c2cc(Cc3n[nH]c(=O)c4ccccc34)ccc2F)C1
IC50 [1]: 877 nM
EC50 (MEF [2]): 35.8 µM
Activity (MEF [3]): < 50%
EC50 (MEF [4]): 42.9 µM

O=C(c1cc(Cc2n[nH]c(=O)c3ccccc23)ccc1F)N1CCC2(CCCCC2)CC1
IC50 [1]: 57.1 nM
EC50 (MEF [2]): 41.3 µM
Activity (MEF [3]): < 50%
EC50 (MEF [4]): 41.3 µM

O=C(c1cc(Cc2n[nH]c(=O)c3ccccc23)ccc1F)N1CCC12CNC2
Activity (MEF [5]): < 50%
IC50 [1]: 526 nM
Activity (MEF [6]): < 50%
Activity (MEF [3]): < 50%

O=C(c1cc(Cc2n[nH]c(=O)c3ccccc23)ccc1F)N1CC2(CCC2)C1
IC50 [1]: 33.9 nM
EC50 (MEF [2]): 49 µM
Activity (MEF [3]): < 50%
Activity (OVCAR-8): Non-Toxic
EC50 (MEF [4]): 48.3 µM

O=C(C1CC1)N1CC2(CCN2C(=O)c2cc(Cc3n[nH]c(=O)c4ccccc34)ccc2F)C1
IC50 [1]: 130 nM
EC50 (MEF [2]): 46.7 µM
Activity (MEF [3]): < 50%
EC50 (MEF [4]): 53.2 µM

O=C(c1cc(Cc2n[nH]c(=O)c3ccccc23)ccc1F)N1CCC2(CCCC2)C1
IC50 [1]: 51.4 nM
EC50 (MEF [2]): 55.5 µM
EC50 (MEF [4]): 31.7 µM

O=C(c1cc(Cc2n[nH]c(=O)c3ccccc23)ccc1F)N1CCC12CCCCC2
IC50 [1]: 284 nM
EC50 (MEF [2]): 78.8 µM
Activity (MEF [3]): < 50%
EC50 (MEF [4]): 32.6 µM

O=C(c1cc(Cc2n[nH]c(=O)c3ccccc23)ccc1F)N1CCC2(CCCCC2)C1
IC50 [1]: 141 nM
EC50 (MEF [2]): 46.8 µM
EC50 (MEF [7]): 51.6 µM
EC50 (MEF [4]): 42.7 µM

O=C(c1cc(Cc2n[nH]c(=O)c3ccccc23)ccc1F)N1CCC2(CC1)CCN(C(=O)C1CC1)CC2
EC50 (MEF [2]): 21.6 µM
Activity (OVCAR-8): Non-Toxic
EC50 (MEF [7]): 49.7 µM
EC50 (MEF [4]): 24.8 µM

CC(C)(C)OC(=O)N1CCC2(CC1)CN(C(=O)c1cc(Cc3n[nH]c(=O)c4ccccc34)ccc1F)C2
EC50 (MEF [2]): 41.5 µM
EC50 (MEF [7]): 49.2 µM
EC50 (MEF [4]): 23.4 µM

O=C(c1cc(Cc2n[nH]c(=O)c3ccccc23)ccc1F)N1CCC2(CNC2)C1
Activity (MEF [5]): < 50%
IC50 [1]: 1240 nM
Activity (MEF [6]): < 50%
Activity (MEF [3]): < 50%

O=C(c1cc(Cc2n[nH]c(=O)c3ccccc23)ccc1F)N1CC2(COC2)C1
EC50 (MEF [2]): 53.3 µM
Activity (MEF [3]): < 50%
EC50 (MEF [4]): 52.2 µM

O=C(c1cc(Cc2n[nH]c(=O)c3ccccc23)ccc1F)N1CCC2(CCNCC2)C1
Activity (MEF [5]): < 50%
IC50 [1]: 3880 nM
Activity (MEF [6]): < 50%
Activity (MEF [3]): < 50%

CC(C)(C)OC(=O)N1CC2(C1)CN(C(=O)c1cc(Cc3n[nH]c(=O)c4ccccc34)ccc1F)C2
EC50 (MEF [2]): 24.7 µM
Activity (MEF [3]): < 50%
EC50 (MEF [4]): 31.1 µM

CC(C)(C)OC(=O)N1CC2(CCN(C(=O)c3cc(Cc4n[nH]c(=O)c5ccccc45)ccc3F)C2)C1
EC50 (MEF [2]): 31.8 µM
Activity (MEF [3]): < 50%
EC50 (MEF [4]): 29.2 µM

CC(C)(C)OC(=O)N1CCC2(CC1)CCN2C(=O)c1cc(Cc2n[nH]c(=O)c3ccccc23)ccc1F
IC50 [1]: 2970 nM
EC50 (MEF [2]): 33.2 µM
Activity (MEF [3]): < 50%
EC50 (MEF [4]): 23.3 µM

O=C(c1cc(Cc2n[nH]c(=O)c3ccccc23)ccc1F)N1CCC2(CCN(C(=O)C3CC3)C2)C1 (configuration not stated)
Activity (MEF [5]): < 50%
IC50 [1]: 2590 nM
EC50 (MEF [2]): 70.9 µM
Activity (MEF [3]): < 50%

O=C(c1cc(Cc2n[nH]c(=O)c3ccccc23)ccc1F)N1CCC2(CCNCC2)CC1
Activity (MEF [5]): < 50%
IC50 [1]: 234 nM
EC50 (MEF [2]): 59.7 µM
Activity (MEF [3]): < 50%

O=C(c1cc(Cc2n[nH]c(=O)c3ccccc23)ccc1F)N1CCC2(CCNC2)C1 (configuration not stated)
Activity (MEF [5]): < 50%
IC50 [1]: 1120 nM
Activity (MEF [3]): < 50%

O=C(c1cc(Cc2n[nH]c(=O)c3ccccc23)ccc1F)N1CC2(CCCCC2)C1
IC50 [1]: 65.4 nM
EC50 (MEF [2]): 39.9 µM
Activity (OVCAR-8): Non-Toxic
EC50 (MEF [7]): 48.3 µM
EC50 (MEF [4]): 25.6 µM

O=C(c1cc(Cc2n[nH]c(=O)c3ccccc23)ccc1F)N1CC2(CCNCC2)C1
Activity (MEF [5]): < 50%
IC50 [1]: 1420 nM
EC50 (MEF [2]): 68.5 µM
Activity (MEF [3]): < 50%

O=C(c1cc(Cc2n[nH]c(=O)c3ccccc23)ccc1F)N1CCC12CCC2
IC50 [1]: 36.5 nM
EC50 (MEF [2]): 58.3 µM
Activity (MEF [3]): < 50%
EC50 (MEF [4]): 48 µM

O=C(c1cc(Cc2n[nH]c(=O)c3ccccc23)ccc1F)N1CCC2(C1)CN(C(=O)C1CC1)C2
Activity (MEF [5]): < 50%
IC50 [1]: 2540 nM
EC50 (MEF [2]): 61.8 µM
Activity (MEF [3]): < 50%

O=C(c1cc(Cc2n[nH]c(=O)c3ccccc23)ccc1F)N1CC2(CNC2)C1
Activity (MEF [5]): < 50%
IC50 [1]: 2390 nM
Activity (MEF [6]): < 50%
Activity (MEF [3]): < 50%
